In the EternaBench riboswitch data:

System: MS2 coat protein
Test: apparent Kd, MS2 coat protein; higher = weaker binding; RNA-MaP array; FMN 200 µM where present
Summary of the method: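 Designs on Illumina sequencing-chip clusters, transcribed by stalled E. coli RNA polymerase, were exposed to SNAP-549-labelled MS2 coat protein in doubling steps from 0.7 or 1.5 nM up to 3 µM, without and then with constant ligand. The buffer held 100 mM Tris-HCl pH 7.5, 80 mM KCl, 4 mM MgCl2, BSA, DTT, yeast tRNA and Tween-20. Apparent Kd values are medians of filtered per-cluster binding-curve fits to green signal normalised to red-channel RNA signal and control-cluster median Fmax.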

[1] = designed as: OFF switch for flavin mononucleotide, no ligand
[2] = ligand present: flavin mononucleotide, designed as: OFF switch for flavin mononucleotide
[3] = designed as: ON switch for flavin mononucleotide, no ligand
[4] = ligand present: flavin mononucleotide, designed as: ON switch for flavin mononucleotide

Sequence	apparent Kd [1] [µM]	apparent Kd [2] [µM]	apparent Kd [3] [µM]	apparent Kd [4] [µM]
ACAGGCUUCGAGAAGGACAUGAGGAUCACCCAUGUGCGUGUGAAGCAGCCGUGAGGCUGCAUCAUGUAGGAUAUCGGAGUCUGU	0.0638	0.374		
AUGGGACAUGAGGAUCACCCAUGUUAGGAUAUCUCCUUAGUAACGAUCAGGCUAUAGGAGAGAAGGAACGGUCC	0.258	0.272		
GAUCCACAUGAGGAUCACCCAUGUGAGGAUAUGAUACUAUGUACUUCGGUACAUAGUAUCAGAAGGCACGGGUC	0.0841	0.206		
GAGCGAAAGCUCAAUGUCGAUAGCAGAAGGGCAUGAAAACAUGAAAACACAUGAGGAUCACCCAUGUAGGAUAUGCUAUCGACU	0.0106	0.0176		
GCCCGCCUAGCAGGAUAUACAGGUUGGCGGACAUGAGGAUCACCCAUGUAAGGCUACAUACACUUGUAGAAGGGUUGGGUGUCC			0.0934	0.0337
CAGGUAGACUGAGGAUAUACACUAAACAGCUAGUCUAUCUAGCUGGUCACAUGAGGAUCACCCAUGUAGAAGGCAGUCUGCCUG	0.0178	0.0359		
UAUAUAUAGUAAGGAUAUGUAUUAUUUUUAUAAACAGAAGGUACUGACAUGAGGAUCACCCAUGUUUUAGUGUGGGCAUGUAGA	0.0491	0.0704		
AUCCGGAGGGAGAAGGGCUAGGAGGUCCAGCUUAUGUGUGUUGCAACAUGAGGAUCACCCAUGUAGCAGGAUAUCCCUUGUAUA	0.0512	0.214		
UUGGCAUCGUAGAAGGGUGACAUGAGGAUCACCCAUGUGAUGAUAUUUCUCGAGAUAUGUUGUCCAUAGGAUAUACGAGCGAAC			0.0809	0.0185
UUUUUAGCAGGAUAUAUCCACGACCACAUGAGGAUCACCCAUGUGGCCGCUUGAGGUUGUAUAGAAGGGCUUUUUU	0.014	0.0148		
AAAAAACAAGGAUAUACGCAGGAGGGUUGUCUUAAUUUUUGACAUGAGGAUCACCCAUGUAGAAGGUGUUAAAA	0.237	0.507		
AGUCAGAGCAGAGGAUAUAUACAUGAGGAUCACCCAUGUGACUGACUAUGCUAGAAAUAGCAUGUAUAGAAGGCUGCUCUGACA	0.0849	0.223		
AAUUAAUUAAUACAUGAGGAUCACCCAUGUAAUUAUUAGAUCAAGGAUAUCAGCUCGAAUAGAGCUGAGAAGGUGAUCACAUGU			0.475	0.111
AUGUUACAUGAGGAUCACCCAUGUGAGGAUAUGUGUACCCGUAAAAAAGUGUCGGGCCAUAGAAGGCAUUUGGA	0.0484	0.0499		
CGCUGUCAUGCAGGAUAUGCAUUGGUUUACAAUGCAGAAGGGCGAUUACAUGAGGAUCACCCAUGUGUAGACAGUGAAGAAGAG			0.157	0.0129
UUGUUUGUAGUGAGGAUAUCGUUGAGGAAGAGGAUCGAGAAGGCACAUGAGGAUCACCCAUGUUAGAUGUGGUU	0.17	0.198		
UUGGCGACGUAGAAGGGUGACAUGAGGAUCACCCAUGUGCCGAUAUUUCUCGAAAUAUGUCGGCCACAGGAUAUACGUGCCAUC			0.0382	0.0918
UGAAAGCUAGGAUAUACAUGAGGAUCACCCAUGUACCGGCUUGGCCCUGGUCCAAAGUGUAGAAGGAGCACGCC	0.0282	0.0503		
UGUACCGUUGGAACGCGUCGAGUACAUGAGGAUCACCCAUGUCAGGAUAUGUGGCGGAAGGUAGCACAGAAGGGACAUAGAAAA	0.0301	0.0867		
AUAAUGUGAGGAUAUCAGUCGUACAGCUUCGGCUGUACGACUGAGAAGGCACAUGAGGAUCACCCAUGUGGUCA	0.499	0.0842		
CCAACCGGCACCGGUUGAACAUGAGGAUCACCCAUGUACUCCAGAAGGCCGCCCAAGAACGGAGUGGAGGAUAUGGAGGUUCUC			0.0155	0.012

Sequence	apparent Kd [1] [µM]	apparent Kd [2] [µM]	apparent Kd [3] [µM]	apparent Kd [4] [µM]
UAAAAGAAAGUAAGGAUAUCUAAAUUGGAAAAGAGAGAGAAGGUACAUGAGGAUCACCCAUGUAGGGUAUCCGG	0.0521	0.0728		
CUGUUAUUGAUCCAUUUUUUCAACAUGAGGAUCACCCAUGUGCAGGAUAUCUUGUUUAUUUUCAUCGAGAAGGGCAUAUUCACG	0.159	0.196		
GUCAGCUCGUGAGGAUAUACAUGAUAGAUCGAUUAAUUAAUUAAUUUAACAUGAGGAUCACCCAUGUAGAAGGCACGAGCUGAU	0.0572	0.0466		
ACCGUUGAAGCAGGAUAUUACAGCGCCAGCGUGUAAGAAGGGCUUCAACAUGAGGAUCACCCAUGUUGGAGUACCUCAAAAGUG	0.00514	0.0314		
UUAUCUCAUGAGAAGGACAUGAGGAUCACCCAUGUAGGAUAUCAUGGGUCAGAGGAAUUGAAUCUAAUGAUUCAAUUACUCUUC			0.0605	0.0104
AUUUAACCCAGCGGUGCUGAUGCACAUGAGGAUCACCCAUGUAGAAGGCAGCUAGACACUUAAGCUGAGGAUAUACAUGUAAGA	0.0156	0.0633		
ACAUGAGACUUAGGAUAUGUUGUACCUACAUGUGACAUGAGGAUCACCCAUGUGGUAAGUAUGACACAGAAGGAAGAGAUAUGU			0.0214	0.0199
GCCAGGGAUUCAGGAUAUAUUAGCCGAGGCCGAGUAGAAGGGAAAUCCUGACAUGAGGAUCACCCAUGUCGACCCGCCUUCCUC			0.0205	0.0211
UGUAUGGACAGAGGAUAUACAGAUAGGAUCUACUAUCAAACAGUCCUUACAUGAGGAUCACCCAUGUAGAAGGCUGUCCAUACU	0.0194	0.0858		
AGUACUCAAAGAGUACCCAUACGGACAUGAGGAUCACCCAUGUAGGAUAUGCUACUCAAAGAGUAGUAGAAGGACAUAUACCUC	0.00891	0.0157		
AAUUGGAUGCAGAAGGCAUGGACGACUCGUCAAAUUAACAUGAGGAUCACCCAUGUCAAAAGACAUGAGGAUAUGCAUCCUAAA			0.189	0.0126
UGUCGGAGCAGAGGAUAUAUACAUGAGGAUCACCCAUGUAAAUGGAAUAGCUGGAAACAGCAAGUAUAGAAGGCUGCUCCGACA	0.0374	0.112		
GUGGUUGUCGUAGGAUAUGUAGGAUAUUCCUACAUGAGGAUCACCCAUGUUCGCAUGGAAGAAGGACGGAAGGACGAUGACCAA			0.306	0.125
UAGAUGGGAGGAUAUGCGUAGAUACGGAUUCGUGUGGUGCUACAUGAGGAUCACCCAUGUAGAAGGCCCGUCUU	0.0128	0.0186		
UUAUUUAUGUAAGGAUAUCGAUGAUAUACGCAUCCGACAUGAGGAUCACCCAUGUUUUAUUUUGUCGAGAAGGUACAUUGUCGG			0.0578	0.0571
UAUAACCGAGGAUAUACAUGAGGAUCACCCAUGUAAUGUAGUAUAAUGUAUGUAAAAUGUAGAAGGUGGGAUGU	0.0544	0.047		
UGAGAUCAUGUAGGAUAUGCAUGGCGAAGCUACGCAGAAGGACAUGAGGAUCACCCAUGUUAUAGCUACCCAGUUCGGUGGCAA	0.0444	0.0867		
CGGUCGAAGUAAGGAUAUCGACUGGAUAACAGUCGAGAAGGUACAUGAGGAUCACCCAUGUAAUCCUAUAAUAAAUAACGACCG	0.0121	0.0155		
UUAUGAGAGCAGGAUAUCUUAUUUUUUUUUUGUGGAGAAGGGCUGACAUGAGGAUCACCCAUGUGGUCCUAGAU	0.0279	0.0329		
GUAGCUAUCGGAGGAUAUUCAUAAAACAUGAGGAUCACCCAUGUUAAAUUGGGAGAAGGCCGAUAGCUACAAGAGCGAAAGCUC			0.00585	0.00476
